This is a sample that favours compounds with a hit; in the whole collection about 3.4% have one here.
LANA-H2A inh: blockers of LANA interaction with H2A/H2B – biochemical, FP readout, HTS, primary screen; Protein LANA1 (Human herpesvirus 8 type P (isolate GK18)), Q9QR71; cell-free LANA-H2A/H2B peptide, fluorescence polarization; inhibition, % (test concentration not listed); 0.6% of 320,000 active; in the data active = inhibition mostly above about 10%, no sharp cut-off; inactive = mostly below about 6.7%
GPR7 antagonist: GPR7 receptor antagonists, primary screen, cell-based, fluorescence, single concentration | Neuropeptides B/W receptor type 1 (Homo sapiens), P48145 | GPR7-expressing cells, fluorescence antagonist assay | inhibition, % at 4.4 µM | 1.1% of 290,000 active; in the data active = inhibition above about 16%, passing the limit was not always enough;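 note: cells stimulated with the agonist NPW; 0% = agonist with vehicle and 100% = vehicle without agonist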
TRPML3 agonist: human TRPML3 channel agonists, primary screen, cell-based, HEK293 TRPML3-YFP, Fluo-8 calcium fluorescence, 3 µM; activation, % at 3 µM; 0.29% of 220,000 active; AID 1448, 2008; 100% = the carbachol control signal; Mucolipin-3 (Homo sapiens), Q8TDD5;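 active = activation above its plate's cutoff, the mean activation of the plate's test wells plus 3 SD, cut at about 12% in these data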;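 note: 0% = DMSO only wells and 100% = carbachol wells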
Target sequence (Q8TDD5 whole entry, looked up): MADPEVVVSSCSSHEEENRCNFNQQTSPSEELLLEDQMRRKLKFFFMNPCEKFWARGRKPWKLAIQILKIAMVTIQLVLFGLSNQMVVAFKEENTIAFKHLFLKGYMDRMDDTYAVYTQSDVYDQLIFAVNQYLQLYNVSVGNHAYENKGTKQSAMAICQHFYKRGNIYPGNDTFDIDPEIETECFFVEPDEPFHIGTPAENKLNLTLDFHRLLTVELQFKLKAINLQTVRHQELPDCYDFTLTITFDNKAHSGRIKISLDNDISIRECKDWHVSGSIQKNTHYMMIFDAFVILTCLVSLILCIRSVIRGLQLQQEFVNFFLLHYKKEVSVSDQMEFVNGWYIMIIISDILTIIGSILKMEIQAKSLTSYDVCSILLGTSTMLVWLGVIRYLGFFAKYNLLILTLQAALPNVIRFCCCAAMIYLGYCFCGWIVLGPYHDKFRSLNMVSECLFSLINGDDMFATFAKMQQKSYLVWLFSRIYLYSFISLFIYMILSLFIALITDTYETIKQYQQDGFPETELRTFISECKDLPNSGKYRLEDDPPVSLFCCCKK
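Material: HEK293 cells stably carrying human TRPML3-YFP; compound dosing: single dose, 3 µM final nominal compound, 0.3% DMSO final; incubation: 1-h 37 °C dye load, 5-s basal, 120-s post-compound reads; technique: Fluo-8 intracellular calcium fluorescence, excitation 470-495 nm, emission 515-575 nm; read-out basis: percent activation from peak-to-basal fluorescence ratio, scaled between DMSO and carbachol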
TAAR1 antagonist: human TAAR1 antagonists, primary screen, Fluo-8 calcium fluorescence, CHO RD-HGA16 cells. Trace amine-associated receptor 1 (Homo sapiens), Q96RJ0. antagonist. inhibition, % at 3 µM. 1.5% of 360,000 active. AID 624466, 2012;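 active = inhibition above a per-plate cutoff, the mean inhibition of test compounds on that plate plus 3 SD, cut at about 49% in these data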;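 note: 0% = DMSO plus EC80 beta-PEA response and 100% = DMSO alone without agonist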
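Assay system: RD-HGA16 CHO cells with stable hTAAR1 and Gα16 / Reagent: EC80 β-phenethylamine stimulus / Doses: 3 µM, single point / Timing: dye loading 75 min at 37 °C, then 30 min room temperature / Measured by: Fluo-8 intracellular calcium dye fluorescence, real-time kinetic reads / Controls: vehicle wells and EC80 agonist wells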
TAAR1 ag: human TAAR1 agonists, primary screen, Fluo-8 calcium fluorescence, CHO RD-HGA16 cells; Trace amine-associated receptor 1 (Homo sapiens), Q96RJ0; activation, % at 3 µM; 0.99% of 360,000 active; vehicle wells 0%, saturating PEA agonist 100%; AID 624467, 2012;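 active = activation above the mean activation of all test compounds in the run plus 3 SD, cut at about 38% in these data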
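System: CHO-derived RD-HGA16 cells with stable Gα16 and human TAAR1 / Times: 17-24 h plating, Fluo-8 75 min 37 °C, 30 min RT / Technique: calcium-sensitive Fluo-8 signal, excitation 470-495, emission 515-575 nm / Measure: % activation relative to PEA EC100 response / Benchmarks: DMSO and PEA EC100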
TRPN1 ag: zebrafish TRPN1 channel agonists, primary screen, cell-based, HEK293, calcium fluorescence; 0.18% of 220,000 active; AID 1424, 2008; activation, % at 3 µM; HEK293 zebrafish TRPN1-YFP, Fluo-8 calcium fluorescence; 100% = response to 87 µM carbachol;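 active = activation above its plate's cutoff, the mean activation of test wells on that plate plus 3 SD, cut at about 19% in these data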;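 note: 0% = DMSO alone and 100% = 87 µM carbachol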
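Control set: carbachol 87 µM as high control, DMSO as low control; system: HEK293 stable line with zebrafish TRPN1-YFP; read-out: % activation versus carbachol response; detection: intracellular calcium fluorescence with Fluo-8; doses: single test compound dose, 3 µM nominal, 0.3% DMSO; schedule: dye 1 h 37 °C plus 30 min RT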
Starred values were filed as active, the others as inactive; nt = no result shown; + = active, no number; ! = not active in a repeat.

SMILES | LANA-H2A inh | GPR7 antagonist | TRPML3 agonist | TAAR1 antagonist | TAAR1 ag | TRPN1 ag
O=C1NC(=S)SC1=Cc1ccccn1 | nt | nt | nt | -4 | -1 | nt
CC(C)[C@H](NC(=O)N1c2ccccc2NC(=O)[C@@H]1C(C)C)C(=O)N1CCC[C@H]1C(=O)O | 1 | -10 | nt | -8 | 1 | nt
COc1cccc2cc(-c3nc4ccccc4[nH]3)c(=O)oc12 | -3 | -13 | nt | 14 | 8 | nt
O=S(=O)(Nc1ccccc1N1CCCCC1)c1ccccc1 | -6 | -30 | nt | -31 | 1 | nt
CC(C)Oc1ccc(C(=O)OCC(=O)c2ccc[nH]2)cc1 | -1 | nt | nt | -2 | 0 | nt
Cc1occc1C(=O)N1CCCC(N2CCN(c3ccccc3F)CC2)C1 (stereo not given) | -2 | 1 | nt | -10 | 0 | nt
COc1cc(OC)nc(Nc2nc(C(N)Cc3ccc(Cl)cc3)cs2)n1 (stereo not given) | nt | nt | nt | 37 | 47* | nt
Cc1oc(-c2cccc3ccccc23)nc1CN1CCN(c2ncnc3ccccc23)CC1 | -3 | 0 | 2 | 57* | 11 | 3
CCN1C(=O)S/C(=C/c2c(OCc3ccc(C(=O)O)cc3)ccc3ccccc23)C1=O | 119* | 8 | 0 | 9 | 1 | -2
CC1Cc2nc(SCC(=O)N3CCN(c4ccccc4)CC3)n(CCc3ccccc3)c(=O)c2S1 (stereo not given) | 2 | 10 | -1 | 52* | 1 | -1
CCC1=Nc2cc(C(=O)NCCN3CCOCC3)ccc2Sc2ccc(C)cc21 | 5.1* | 8 | nt | -34 | 2 | nt
Cc1cccc(NC(=O)COC(=O)c2cc3ccccc3oc2=O)c1 | 5 | -6 | 1 | 5 | 2 | 1
O=C(O)c1cc([N+](=O)[O-])ccc1NCCCc1ccccc1 | 5 | nt | nt | -6 | 0 | nt
COc1cccc(/C=N/NC(=O)c2cc3c(OC)c(OC)ccc3[nH]2)c1OC | nt | 8 | 0 | 43 | 21 | 3
COC(=O)c1cc2c(c3c4cc(OC)ccc4n(S(=O)(=O)c4ccc(F)cc4)c13)C(=O)N(Cc1ccccc1)C2 | nt | nt | nt | -40 | 0 | nt
CCOc1ccc2oc(C(=O)NCc3ccccc3CN3CCCC3)c(C)c2c1 | -1 | nt | nt | -15 | 5 | nt
Cc1cc(C)nc(N/N=C/C2=C(N3CCOCC3)C(=C\c3ccc(Cl)cc3)/CC2)n1 | 9 | -2 | 0 | 0 | -1 | -1
Cc1cccc(NC(=O)c2cc3ccccc3o2)c1 | -5 | 18* | -1 | -14 | 9 | 0
CCc1ccc(C2CC(c3ccc(C)cc3)Nc3nc(N)nn32)cc1 (stereo not given) | -2 | 7 | 0 | -24 | 3 | 0
COc1ccc(N/C=C/C(=O)c2ccc(Cl)cc2)cc1 | 33* | -6 | 0 | -1 | 2 | 0
CCOC(=O)c1ccc(S(=O)(=O)Nc2cc(S(=O)(=O)Nc3ccc(OC)cc3)ccc2O)cc1 | -1 | nt | nt | 3 | 0 | nt
O=C(NCCCN1CCCC1)Nc1cccc2ccccc12 | 14* | 10 | 0 | -23 | 7 | 1
O=C(NNC(=S)NC(=O)c1ccc(F)cc1)c1ccncc1 | 3 | nt | nt | -7 | 6 | nt
CC(CCN1C(Nc2ccccc2)=NC[C@@H]1C)c1ccccc1 (stereo not given in full) | 1 | 2 | nt | 3 | 1 | nt
COc1ccc2sc(-c3ccc(S(C)(=O)=O)cc3)c(C(=O)NCCc3c[nH]c4ccccc34)c2c1 | 2 | nt | nt | 58* | 28 | nt
SMILES | LANA-H2A inh | GPR7 antagonist | TRPML3 agonist | TAAR1 antagonist | TAAR1 ag | TRPN1 ag
Cc1cc(C)nc(NC(N)=NC2CCCCC2)n1 | -3 | -4 | 1 | -19 | 8 | 0
CN(CC(=O)Nc1ccccc1Cl)C(=O)COC(=O)CSc1ccc(Cl)cc1 | 0 | nt | nt | 15 | 2 | nt
C[C@H](NC(=O)c1nc[nH]c1C(=O)NCc1ccc(CNC(=O)OC(C)(C)C)cc1)C(=O)OCc1ccccc1 | 1 | nt | nt | 82* | 21 | nt
CCOC(=O)C1=C(C(=O)OCC)C2N(Cc3ccccc3)c3ccccc3[C@@]23C[C@@H](C(=O)OC)N(S(=O)(=O)c2ccc(C(F)(F)F)cc2)C3=N1 (stereo not given in full) | nt | nt | nt | -25 | 1 | nt
Cc1ccc([N+](=O)[O-])cc1NC(=O)C(Sc1ccccc1)c1ccccc1 (stereo not given) | -7 | -2 | 0 | 52* | 2 | 0
CC(=O)c1ccc(N2CCN(S(=O)(=O)c3cn(C)cn3)CC2)cc1 | 8.8* | 6 | nt | -3 | 1 | nt
COc1ccc2cc(C3CC=C(CO)CN3S(=O)(=O)c3ccccc3[N+](=O)[O-])n(C(=O)OC(C)(C)C)c2c1 (stereo not given) | nt | nt | nt | 50* | 3 | nt
CN(C)S(=O)(=O)c1ccc(-c2csc(N/N=C/c3ccco3)n2)cc1 | 0 | 17 | 7 | 79* | 30 | 13
Oc1ccc(Oc2ccc(Oc3ccc(O)cc3)cc2)cc1 | -1 | -7 | nt | 51* | 8 | nt
COc1ccc2c(=O)c(-c3cnn(-c4ccccc4)c3)c(C)oc2c1 | 22* | -6 | 1 | 11 | 1 | 1
CCOC(=O)C1C(=O)OC2(CCOC(C)(C)C2)C1C(=O)OCC (stereo not given) | 29* | 3 | 1 | -4 | 4 | 0
CN(C(=O)CS(=O)(=O)c1cn(CC(=O)N2CCOCC2)c2ccccc12)c1ccccc1 | 34* | -20 | 1 | -18 | 4 | 0
O=C(O)c1ccc(N/N=C/c2ccc(OC(=O)c3ccccc3Cl)cc2)cc1 | 2 | -1 | -1 | 58* | 10 | -1
COc1ccccc1N1CCN(C(=O)CCCN2C(=O)c3cccc4cccc(c34)C2=O)CC1 | -1 | -18 | -1 | 50* | 16 | -1
COc1ccc(CN2C(=O)CCCC2(C)c2nc3ccccc3[nH]2)cc1 (stereo not given) | nt | nt | nt | -6 | 3 | nt
O=c1c(O)c(-c2cccs2)oc2ccccc12 | 1 | 0 | 16* | 27 | 45* | 26*
COc1cc(CCCN2CCNC[C@@H]2c2ccccc2)cc(OC)c1OC | -15 | nt | nt | 8 | 2 | nt
CN1CCCCC(NC(=O)c2cccc(C(F)(F)F)c2)C1=O (stereo not given) | nt | nt | nt | 7 | 0 | nt
Cc1ccc(N(CC2=NCCN2)c2cccc(O)c2)cc1 | 23*! | -10 | 0 | -4 | 19 | 1
Cc1ccccc1Br | nt | nt | nt | -9 | 1 | nt
